Assay results reported in PubChem BioAssay AID821 (SRMLSC, 2007).
Active and inactive are the calls of the source.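 Rule for the calls: active = compounds whose fitted half-maximal concentration for reducing fibroblast viability is 100 µM or lower; inactive = the rest.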

Test system: LL 47 lung fibroblast viability, ATP luminescence
Assay: inhibition of LL 47 lung fibroblast growth, concentration-response curve, selectivity screen for endothelial cell growth inhibitor project, cellular system, ATP luminescence readout (AID 821);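 for viability: 100% = median of untreated cell-only wells and 0% = no luminescence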
Settings: not given
Procedure, shortened: (§1)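 Assay system: LL 47 human lung fibroblast cells | Amount: 1,150 cells/well | Schedule: 72 h exposure, 37 °C | Measured by: CellTiter-Glo luminescence | Measure: Percent viability relative to untreated wells, EC50 via 4-parameter fit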

| Structure (SMILES) | EC50 [µM] |
| --- | --- |
| COc1cccc(C(=O)c2sc(NC(C)C)nc2N)c1 | 16.1 |
| COc1ccc(N2C(=O)CC(Sc3nnc(-c4ccccc4)o3)C2=O)cc1 (stereo unspecified) | 13.2 |
| O=C(Oc1ccccc1)c1cccc2cccnc12 | 6.87 |
| CCN(CCNC(=O)C1CCN(Cc2nc(-c3ccc(Cl)cc3)oc2C)CC1)c1ccccc1 | 17.8 |
| c1ccc(-c2nc(N3CCCCCC3)c3ccccc3n2)nc1 | 1.73 |
| CC1=CC(C)(C)Nc2ccc(OC(=O)CN3C(=O)C4CCCCC4C3=O)cc21 (stereo unspecified) | 12.4 |
| CC1=CC(C)(C)Nc2ccc(OC(=O)c3cccnc3)cc21 | 7.47 |
| COC(=O)Nc1ccc(S(=O)(=O)N2c3ccccc3CCC2C)cc1 (stereo unspecified) | 12.5 |
| CN1C[C@H](CNC(=O)OCc2ccccc2)C[C@@H]2c3cccc4c3c(cn4C)C[C@H]21 | 15 |
| O=C(Oc1c(CN2CCOCC2)cc(Cl)c2cccnc12)c1ccc(F)cc1 | 5.32 |
| CCCCN(C)S(=O)(=O)c1ccc(C(=O)Nc2nnc(-c3cccs3)o2)cc1 | 11.5 |
| CCCCn1c(=O)c(C(=O)Nc2cnccn2)c(O)c2ccccc21 | 16.1 |
| CCOC(=O)c1c(NC(=O)CSc2nc(C)cc(C)c2C#N)sc(C(C)=O)c1C | 13.5 |
| Cc1ccc(C2Oc3ccccc3C3=C2C(c2cccs2)n2ncnc2N3)cc1 (stereo unspecified) | 19.1 |
| Oc1ccccc1-c1nnc(SCCN2CCOCC2)n1Cc1ccccc1 | 1.48 |
| CN1CCN(Cc2cc(COCc3ccccc3)c3cccnc3c2O)CC1 | 2.92 |
| O=C(Nc1ccc(-c2nc3c(ccc4ccccc43)o2)cc1)c1ccco1 | 10.9 |
| CN1CCN(CCCN2c3ccccc3Sc3ccc(C(F)(F)F)cc32)CC1 | 17.9 |
| COC(=O)c1ccc2c(=O)n(Cc3ccco3)c(SCC(=O)Nc3ccc(C)c(Cl)c3)nc2c1 | 4.07 |
| CCOC(=O)C1=C(N)n2c(s/c(=C/c3ccco3)c2=O)=C(C(=O)OC)C1c1ccco1 (stereo unspecified) | 9.27 |

Test system: not listed separately
Assay: as above
Settings: LL 47 lung fibroblast viability, ATP luminescence; at 20 µM (top of the series)
Procedure, shortened: as §1

| Structure (SMILES) | viability |
| --- | --- |
| COC(=O)c1ccc2c(=O)n(Cc3ccco3)c(SCC(=O)Nc3ccccc3Cl)nc2c1 | 104% (inactive) |
| CCOC(=O)c1sc(NC(=O)CSc2nnnn2-c2ccc(C)cc2C)nc1C | 81.2% (inactive) |
| O=c1[nH]c(=O)n(Cc2ccccc2)c2nc(-c3ccco3)cc(C(F)(F)F)c12 | 81% (inactive) |
| CCCc1c(C)c2cc(C)ccc2[nH]c1=O | 110% (inactive) |
| COC(=O)c1sccc1NC(=O)c1ccc2c(c1)OCO2 | 103% (inactive) |
| Clc1ccc(-c2nc(NCCN3CCOCC3)c3ccccc3n2)cc1 | 83.1% (inactive) |
| CC(C)(C)n1cnc2cc(NS(=O)(=O)c3ccccc3)ccc21 | 104% (inactive) |
| O=c1oc(-c2ccccc2F)nc2c1cnn2-c1ccccc1 | 105% (inactive) |
| Cc1cccnc1Nc1nc(-c2ccc(O)cc2O)cs1 | 94.8% (inactive) |
| Cc1ccccc1-c1nc(CN2CCC(C(=O)NCCC3=CCCCC3)CC2)c(C)o1 | 87.6% (inactive) |
| Cc1ccc2nc(NC(=O)CSc3ncnc4c3oc3ccccc34)sc2c1 | 113% (inactive) |
| Cc1ccc2c(c1)c1c(n2CC(O)Cn2c(C)nc3ccccc32)/C(=N\O)CCC1 (stereo unspecified) | 89.6% (inactive) |
| COC(=O)c1ccccc1NC(=O)c1cc(-c2cccs2)on1 | 90.8% (inactive) |
| Brc1cccc(-c2nnc3sc(CNC4CCCC4)cn23)c1 | 96.9% (inactive) |
| CCn1c(SCC(N)=O)nnc1-c1ccc2[nH]c(C)c(C)c2c1 | 99.8% (inactive) |
| Cc1cc(S(=O)(=O)N2CCN(Cc3ccc4c(c3)OCO4)CC2)cc(C)c1N1CCCC1=O | 100% (inactive) |
| CCOc1ccc(Nc2oc(-c3ccc(Cl)cc3)nc2C#N)cc1 | 106% (inactive) |
| CCOC(=O)c1ccc(NC(=O)c2c(C)[nH]c(C(=O)OCC)c2C)cc1 | 103% (inactive) |
| COc1ccccc1-c1cc(C(=O)Nc2cc(C)n(Cc3ccc(Cl)cc3)n2)no1 | 86% (inactive) |
| O=C(CSc1nnc(-c2cccs2)n1-c1ccccc1)Nc1ccccc1 | 90.4% (inactive) |
| Cc1nc2c(-c3ccccc3)c(C)[nH]n2c(=O)c1Cl | 119% (inactive) |
| O=C(Nc1ccc(OC(F)F)c(Cl)c1)Nc1ccc2c(c1)OCO2 | 109% (inactive) |
| Nc1c(C(=O)NCc2ccc(F)cc2)c2nc3ccccc3nc2n1CCCN1CCOCC1 | 85.7% (inactive) |
| COc1ccccc1N1CCN(C(=O)c2ccc(Br)s2)CC1 | 103% (inactive) |
| CCOC(=O)N1CCN(c2ncnc3c2oc2nc(C(C)C)c4c(c23)CCC4)CC1 | 108% (inactive) |
| O=Cc1ccc(Sc2nnc(-c3ccccc3)o2)c([N+](=O)[O-])c1 | 89.9% (inactive) |

| Structure (SMILES) | viability |
| --- | --- |
| Cc1cc(C)c2oc(-c3cccc(NC(=O)c4ccc(F)cc4)c3)nc2c1 | 104% (inactive) |
| Cc1ccc(-c2nc3cccnc3o2)cc1NC(=O)COc1ccc(C(C)(C)C)cc1 | 99.4% (inactive) |
| O=C1CCn2nc(-c3ccc(Cl)cc3)cc2N1 | 104% (inactive) |
| CCOc1ccc(OCc2ccc(C(=O)NCC3CCCO3)o2)cc1 (stereo unspecified) | 109% (inactive) |
| Cc1nn(CC(=O)Nc2ccc3c(c2)oc2ccccc23)c(=O)c2ccccc12 | 105% (inactive) |
| COc1ccc(CN2CCn3ncc(C(=O)Nc4cc(C)cc(C)c4)c3C2=O)cc1 | 105% (inactive) |
| CCn1c(SCC(=O)Nc2ccc3c(c2)oc2ccccc23)nnc1-c1ccc(N)cc1 | 97.6% (inactive) |
| O=C1c2[nH]nc(-c3ccccc3O)c2C(c2cccc(Cl)c2)N1Cc1ccco1 (stereo unspecified) | 98.4% (inactive) |
| COc1ccc2nc(NC(=O)CSC3=NCCS3)sc2c1 | 110% (inactive) |
| COc1ccc(O)c(-c2cc(-c3cccc(Br)c3)n[nH]2)c1 | 86.3% (inactive) |
| c1cc2c3c(cccc3c1)NC1(CCCCCC1)N2 | 86.2% (inactive) |
| COc1cc2cc(C(c3nnnn3C3CCCC3)N3CCc4ccccc43)c(=O)[nH]c2cc1OC (stereo unspecified) | 92.9% (inactive) |
| CC(=O)Oc1ccc(N(C(C)=O)S(=O)(=O)c2cccs2)c2ccccc12 | 95.7% (inactive) |
| CCCCOc1ccc(C(=O)OC2CC(C)N(C)CC2C)cc1 (stereo unspecified) | 96.4% (inactive) |
| Cc1nc2ccccc2c2oc(C(=O)NCc3ccc4c(c3)OCO4)cc12 | 102% (inactive) |
| COC(=O)C1=C(C)N=c2s/c(=C3\C(=O)Nc4ccccc43)c(=O)n2C1c1ccccc1 (stereo unspecified) | 80.9% (inactive) |
| O=C(/C=C/NNC(=O)c1ccccc1)c1ccccc1 | 93.2% (inactive) |
| CC1CCCN(c2oc(-c3cccc4ccccc34)nc2C#N)C1 (stereo unspecified) | 99.6% (inactive) |
| Cn1c(=O)c2c(ncn2CC(=O)Nc2nc(-c3ccccc3Cl)cs2)n(C)c1=O | 110% (inactive) |
| Cc1cc(C)n(CC(O)Cn2c3ccc(Br)cc3c3cc(Br)ccc32)c(=O)n1 (stereo unspecified) | 119% (inactive) |
| CC1=C(C)CS(=O)N(S(=O)(=O)c2ccc(Cl)cc2)C1 (stereo unspecified) | 106% (inactive) |
| Cc1ccc(-c2nnc(N3CCN(C(=O)CSc4ncn[nH]4)CC3)c3ccccc23)cc1 | 102% (inactive) |
| CCOc1c(Br)ccc2c1sc1nc[nH]c(=O)c12 | 102% (inactive) |
| Brc1ccccc1OCCCn1cnc2ccccc21 | 111% (inactive) |
| CCOc1cc(/C=N\NC(=O)Cn2nc([N+](=O)[O-])cc2C)ccc1OCc1cccc2ccccc12 | 89.7% (inactive) |
| Cc1ccc2c(c1)[nH]c1c(N3CCN(Cc4ccccc4)CC3)ncnc12 | 88.3% (inactive) |

| Structure (SMILES) | viability |
| --- | --- |
| CCOC(=O)N1CCN(C(=O)c2nn(-c3ccc(C)cc3)c(=O)c3c2c2ccccc2n3C)CC1 | 100% (inactive) |
| CC1=C(C)CS(=O)N(S(=O)(=O)c2ccccc2)C1 (stereo unspecified) | 86.9% (inactive) |
| COc1ccccc1C1CC(c2c(-c3ccccc3)c3cc(Cl)ccc3[nH]c2=O)=NN1S(C)(=O)=O (stereo unspecified) | 83.6% (inactive) |
| CCOc1ccc2nc(NC(=O)CSc3nc4c(c(=O)n(C)c(=O)n4C)n3C(C)C)sc2c1 | 102% (inactive) |
| Cc1ccc(-n2c(Cc3cccs3)nnc2SCC(=O)Nc2ccc(F)c(F)c2)cc1 | 95.7% (inactive) |
| COc1cc(/C=c2\s/c(=C(/C#N)C(=O)N3CCCC3)n(-c3ccccc3)c2=O)ccc1O | 104% (inactive) |
| OC1(Cc2ccn[nH]2)CCCCC1 | 105% (inactive) |
| Cn1cc(SCC(=O)Nc2nc3ccccc3s2)c2ccccc21 | 82.4% (inactive) |
| CCCCn1c(SCC(=O)Nc2cc(NC(=O)c3ccco3)ccc2C)nc2ccccc2c1=O | 99.3% (inactive) |
| Clc1ccccc1-c1ccc(/C=N/n2cnnc2)o1 | 111% (inactive) |
| CCCOC(=O)c1ccc(Oc2cn[nH]c2-c2ccc(OCC)cc2O)cc1 | 98.4% (inactive) |
| Cc1cccc(NC(=O)c2sc3nc4c(c(-c5cccs5)c3c2N)CN(C)CC4)c1 | 86.7% (inactive) |
| COc1cccc(-c2nnc(Nc3nc4c(F)cccc4s3)o2)c1 | 84.7% (inactive) |
| CSc1nc2c(cnn2-c2ccc(C)c(C)c2)c(=O)[nH]1 | 93.2% (inactive) |
| O=C(COc1ccc(Cl)cc1)Nc1ccccc1C(=O)NCc1ccco1 | 82.7% (inactive) |
| Cc1cc(C)c2c(c1)SC1=NC(c3ccccc3)(C(F)(F)F)NC(=O)N12 (stereo unspecified) | 102% (inactive) |
| C=CCn1c(O)c(C2=c3ccccc3=NC2=O)s/c1=N/c1nccs1 | 88% (inactive) |
| Cc1cc(NCCCN2CCOCC2)n2ncc(-c3ccc(Cl)cc3)c2n1 | 84.9% (inactive) |
| N/C(Cc1ccc(Cl)cc1)=N\OC(=O)c1ccc2ccccc2c1 | 91.6% (inactive) |
| Cc1cc(C(=O)OC(C)C(=O)Nc2cccc(S(=O)(=O)N3CCOCC3)c2)c(C)o1 (stereo unspecified) | 105% (inactive) |
| COc1ccc(-c2nnc(SCCc3ccccc3)n2N)cc1 | 113% (inactive) |
| Cc1sc2nc(SCC(=O)NCc3ccco3)n(Cc3ccccc3)c(=O)c2c1C | 98.4% (inactive) |
| Cc1sc2nc(SCC(=O)NCc3ccco3)n(CCc3ccccc3)c(=O)c2c1C | 121% (inactive) |
| COc1cc(NC(=O)Nc2ccccc2)c(OC)cc1NC(=O)CN1CCCCC1 | 82.8% (inactive) |
